From ChEMBL document CHEMBL1135783, “Selective agonists at group II metabotropic glutamate receptors: synthesis, stereochemistry, and molecular pharmacology of (S)- and (R)-2-amino-4-(4-hydroxy[1,2,5]thiadiazol-3-yl)butyric acid” (J Med Chem, 2002)

Experiments:
[1] = biological target: Metabotropic glutamate receptor 1 (Rattus norvegicus, UniProt P23385); assay: Compound was evaluated for the inhibitory activity against cloned Metabotropic glutamate receptor 1
Method in brief: (§1)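 CHO cell lines stably expressing mGluR1α, mGluR2, mGluR4a or mGluR5a, grown at 37 °C in 5% CO2 in DMEM with reduced (S)-glutamine ([…]) and 10% dialyzed fetal calf serum. Cells were seeded 2 days before assay: 1.8 × 10^6 cells/well for inositol phosphate (PI hydrolysis) or 1.0 × 10^6 for cAMP formation. Antagonist activity was tested at 1 mM unless stated otherwise.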

[2] = biological target: Metabotropic glutamate receptor 5 (Rattus norvegicus, UniProt P31424); assay: Compound was evaluated for the inhibitory activity against cloned Metabotropic glutamate receptor 5; method in brief: as §1
[3] = biological target: Metabotropic glutamate receptor 4 (Rattus norvegicus, UniProt P31423); assay: Compound was evaluated for the inhibitory activity against cloned Metabotropic glutamate receptor 4; method in brief: as §1
[4] = biological target: Metabotropic glutamate receptor 2 (Rattus norvegicus, UniProt P31421); assay: Compound was evaluated for the inhibitory activity against cloned Metabotropic glutamate receptor 2; method in brief: as §1
Metabotropic glutamate receptor 2, sequence (P31421 whole entry): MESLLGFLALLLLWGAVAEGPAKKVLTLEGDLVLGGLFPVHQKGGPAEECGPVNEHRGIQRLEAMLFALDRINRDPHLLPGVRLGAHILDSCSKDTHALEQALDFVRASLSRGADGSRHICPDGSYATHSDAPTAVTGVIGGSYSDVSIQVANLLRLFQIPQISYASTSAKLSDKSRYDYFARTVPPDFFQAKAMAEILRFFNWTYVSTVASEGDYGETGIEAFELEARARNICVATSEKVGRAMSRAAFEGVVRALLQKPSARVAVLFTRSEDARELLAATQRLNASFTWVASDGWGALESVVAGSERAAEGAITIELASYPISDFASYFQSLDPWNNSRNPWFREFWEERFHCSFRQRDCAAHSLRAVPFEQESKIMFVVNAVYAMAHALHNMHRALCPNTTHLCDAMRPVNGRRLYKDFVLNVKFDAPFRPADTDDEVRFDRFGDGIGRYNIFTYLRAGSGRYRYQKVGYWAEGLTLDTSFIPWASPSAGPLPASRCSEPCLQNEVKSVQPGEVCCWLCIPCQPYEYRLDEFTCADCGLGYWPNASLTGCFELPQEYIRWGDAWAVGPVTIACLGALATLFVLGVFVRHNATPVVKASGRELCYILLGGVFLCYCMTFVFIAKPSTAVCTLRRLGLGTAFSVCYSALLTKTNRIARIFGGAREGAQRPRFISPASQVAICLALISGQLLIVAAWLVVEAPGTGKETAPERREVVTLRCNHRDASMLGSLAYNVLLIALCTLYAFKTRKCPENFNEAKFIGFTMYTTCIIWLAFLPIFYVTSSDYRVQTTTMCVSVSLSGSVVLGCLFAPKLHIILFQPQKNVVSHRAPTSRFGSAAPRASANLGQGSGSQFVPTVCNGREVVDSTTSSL

Metabotropic glutamate receptor 1, sequence (P23385 whole entry): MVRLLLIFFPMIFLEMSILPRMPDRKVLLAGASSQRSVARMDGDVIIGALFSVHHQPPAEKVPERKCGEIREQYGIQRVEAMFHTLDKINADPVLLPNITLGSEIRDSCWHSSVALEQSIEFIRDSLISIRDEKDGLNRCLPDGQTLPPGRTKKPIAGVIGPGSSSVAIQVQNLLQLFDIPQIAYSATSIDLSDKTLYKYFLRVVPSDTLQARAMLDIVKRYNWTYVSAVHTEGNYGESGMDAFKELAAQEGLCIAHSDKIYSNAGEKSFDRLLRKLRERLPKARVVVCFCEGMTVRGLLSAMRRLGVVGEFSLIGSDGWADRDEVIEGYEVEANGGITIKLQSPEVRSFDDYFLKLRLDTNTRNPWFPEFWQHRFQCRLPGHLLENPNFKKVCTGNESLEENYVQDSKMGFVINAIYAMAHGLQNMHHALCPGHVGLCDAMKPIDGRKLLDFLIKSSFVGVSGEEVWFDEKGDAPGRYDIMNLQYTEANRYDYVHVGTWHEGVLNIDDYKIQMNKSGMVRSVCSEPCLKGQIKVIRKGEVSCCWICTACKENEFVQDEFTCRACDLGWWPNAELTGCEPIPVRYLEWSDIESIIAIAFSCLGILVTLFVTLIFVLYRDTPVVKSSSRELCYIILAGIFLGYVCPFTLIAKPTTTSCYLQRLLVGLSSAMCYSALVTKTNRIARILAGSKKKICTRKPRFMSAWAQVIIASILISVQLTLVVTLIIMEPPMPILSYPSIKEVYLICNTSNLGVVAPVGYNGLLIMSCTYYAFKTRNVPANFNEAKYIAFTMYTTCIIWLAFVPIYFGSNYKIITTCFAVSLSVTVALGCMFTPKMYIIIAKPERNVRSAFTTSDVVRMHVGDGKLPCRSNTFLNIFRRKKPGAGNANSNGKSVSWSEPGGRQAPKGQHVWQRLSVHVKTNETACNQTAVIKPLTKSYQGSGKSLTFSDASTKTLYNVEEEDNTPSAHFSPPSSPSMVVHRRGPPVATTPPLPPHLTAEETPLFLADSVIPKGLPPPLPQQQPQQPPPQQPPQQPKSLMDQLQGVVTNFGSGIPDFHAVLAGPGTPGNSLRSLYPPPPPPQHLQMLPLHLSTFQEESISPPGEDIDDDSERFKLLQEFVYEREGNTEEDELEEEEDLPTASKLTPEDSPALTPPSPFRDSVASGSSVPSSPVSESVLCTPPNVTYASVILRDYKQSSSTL
Metabotropic glutamate receptor 4, sequence (P31423 whole entry): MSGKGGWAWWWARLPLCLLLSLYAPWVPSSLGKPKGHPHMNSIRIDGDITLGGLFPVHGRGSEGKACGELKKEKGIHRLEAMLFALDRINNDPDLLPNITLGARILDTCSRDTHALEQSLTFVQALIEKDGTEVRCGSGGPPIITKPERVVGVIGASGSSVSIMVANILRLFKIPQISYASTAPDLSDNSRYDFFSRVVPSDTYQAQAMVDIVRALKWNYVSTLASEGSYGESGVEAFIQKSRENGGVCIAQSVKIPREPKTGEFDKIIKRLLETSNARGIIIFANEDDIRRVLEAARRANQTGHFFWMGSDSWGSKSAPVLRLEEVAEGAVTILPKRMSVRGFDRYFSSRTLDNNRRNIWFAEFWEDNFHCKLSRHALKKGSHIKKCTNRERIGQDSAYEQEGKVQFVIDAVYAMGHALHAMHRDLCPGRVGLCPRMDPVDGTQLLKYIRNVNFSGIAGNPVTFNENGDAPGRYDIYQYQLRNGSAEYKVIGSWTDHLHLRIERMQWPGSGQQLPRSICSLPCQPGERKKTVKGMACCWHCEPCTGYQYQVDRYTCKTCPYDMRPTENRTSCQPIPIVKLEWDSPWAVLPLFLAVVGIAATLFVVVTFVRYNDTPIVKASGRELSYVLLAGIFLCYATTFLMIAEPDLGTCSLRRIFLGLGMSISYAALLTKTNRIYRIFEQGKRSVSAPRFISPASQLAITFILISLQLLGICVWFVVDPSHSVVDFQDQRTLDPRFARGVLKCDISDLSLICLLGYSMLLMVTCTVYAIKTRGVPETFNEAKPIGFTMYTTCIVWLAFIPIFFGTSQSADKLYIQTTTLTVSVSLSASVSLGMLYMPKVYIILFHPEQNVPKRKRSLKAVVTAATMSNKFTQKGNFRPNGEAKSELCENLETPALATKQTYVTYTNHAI
Metabotropic glutamate receptor 5, sequence (P31424 whole entry): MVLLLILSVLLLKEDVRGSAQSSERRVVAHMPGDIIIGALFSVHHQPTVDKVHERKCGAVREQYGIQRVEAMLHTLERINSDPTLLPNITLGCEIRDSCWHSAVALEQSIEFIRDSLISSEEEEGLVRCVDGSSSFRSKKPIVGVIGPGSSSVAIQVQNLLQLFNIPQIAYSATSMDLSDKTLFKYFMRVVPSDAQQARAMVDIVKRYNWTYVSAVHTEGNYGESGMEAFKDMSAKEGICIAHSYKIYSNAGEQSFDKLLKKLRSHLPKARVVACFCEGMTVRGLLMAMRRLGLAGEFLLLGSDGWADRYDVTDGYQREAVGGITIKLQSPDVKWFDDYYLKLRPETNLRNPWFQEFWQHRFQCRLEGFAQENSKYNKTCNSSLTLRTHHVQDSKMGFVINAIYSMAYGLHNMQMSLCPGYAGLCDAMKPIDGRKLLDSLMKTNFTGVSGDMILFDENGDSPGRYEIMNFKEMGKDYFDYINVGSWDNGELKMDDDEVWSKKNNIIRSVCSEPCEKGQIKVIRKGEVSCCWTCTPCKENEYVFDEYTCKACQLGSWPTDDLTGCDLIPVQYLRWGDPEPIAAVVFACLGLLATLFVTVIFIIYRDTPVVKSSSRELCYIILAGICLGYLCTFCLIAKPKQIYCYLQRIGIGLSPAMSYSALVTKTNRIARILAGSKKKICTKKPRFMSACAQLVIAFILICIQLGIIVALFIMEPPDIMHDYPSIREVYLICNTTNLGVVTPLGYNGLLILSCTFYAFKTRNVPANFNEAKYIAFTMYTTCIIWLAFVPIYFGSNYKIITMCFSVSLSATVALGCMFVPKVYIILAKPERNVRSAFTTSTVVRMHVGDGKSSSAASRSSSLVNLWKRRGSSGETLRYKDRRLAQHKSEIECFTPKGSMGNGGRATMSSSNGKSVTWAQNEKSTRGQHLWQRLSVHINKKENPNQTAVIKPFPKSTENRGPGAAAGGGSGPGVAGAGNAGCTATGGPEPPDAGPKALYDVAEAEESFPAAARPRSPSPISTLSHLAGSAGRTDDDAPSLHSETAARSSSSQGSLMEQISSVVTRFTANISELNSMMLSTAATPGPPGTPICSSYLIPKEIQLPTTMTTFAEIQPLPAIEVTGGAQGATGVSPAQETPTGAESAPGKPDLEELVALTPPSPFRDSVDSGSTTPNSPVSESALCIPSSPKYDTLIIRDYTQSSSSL

Question: With `N[C@@H](CCc1nsnc1O)C(=O)O` as the compound, how does the EC50 [1] read?
Answer: Its EC50 is over 1000 µM.

Question: And the EC50 [2]?
Answer: Its EC50 is 190 µM.

Question: What about the EC50 [3] of the same compound?
Answer: Its EC50 is over 1000 µM.

Question: `N[C@H](CCc1nsnc1O)C(=O)O` was tested. Which EC50 [1] did it give?
Answer: Its EC50 is over 1000 µM.

Question: And the EC50 [2]?
Answer: Its EC50 is over 1000 µM.

Question: And the EC50 [3]?
Answer: Its EC50 is over 1000 µM.

Question: For `N[C@H](Cc1cc(=O)[nH]o1)C(=O)O`, which EC50 [1] is on record?
Answer: The EC50 was over 1000 µM.

Question: What about the EC50 [4] of the same compound?
Answer: The EC50 was over 1000 µM.

Question: And the EC50 [2]?
Answer: The EC50 was over 1000 µM.

Question: And the EC50 [3]?
Answer: The EC50 was over 1000 µM.

Question: With `N[C@@H](Cc1cc(=O)[nH]o1)C(=O)O` as the compound, how does the EC50 [1] read?
Answer: The EC50 was 250 µM.

Question: And the EC50 [4]?
Answer: Its EC50 is over 1000 µM.

Question: And the EC50 [2]?
Answer: Its EC50 is 490 µM.

Question: And the EC50 [3]?
Answer: The EC50 was over 1000 µM.

Question: Which EC50 [2] does the source give for `N[C@@H](CCCC(=O)O)C(=O)O` [(S)-2-AMINOADIPIC ACID] here?
Answer: The EC50 was over 1000 µM.

Question: Which EC50 [3] does the source give for `N[C@@H](CCC(=O)O)C(=O)O` [GLUTAMIC ACID] here?
Answer: Its EC50 is 12 µM.
